Experimental data published in ChEMBL document CHEMBL2086239, “Synthesis and biological evaluation of combretastatin-amidobenzothiazole conjugates as potential anticancer agents” (Eur J Med Chem, 2012).
Activity calls are given as the source filed them. The rule behind the calls is not given here.

Legend:
LOX IMVI = assay: Growth inhibition of human LOXIMVI cells after 48 hrs by SRB assay; assay type: functional
Method in brief: (§1)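 NCI 60-cell-line screen: after preliminary screening, tested at five dose concentrations on 59 human tumour lines covering leukemia, lung, colon, CNS, melanoma, ovarian, renal, prostate and breast.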

SF-268 = assay: Growth inhibition of human SF268 cells after 48 hrs by SRB assay; assay type: functional; conditions: SF-268, 48 h; method in brief: as §1
M14 = assay: Growth inhibition of human M14 cells after 48 hrs by SRB assay; assay type: functional; conditions: M14, 48 h; method in brief: as §1
OVCAR-5 = assay: Growth inhibition of human OVCAR5 cells after 48 hrs by SRB assay; assay type: functional; method in brief: as §1
MDA-MB-468 = assay: Growth inhibition of human MDA-MB-468 cells after 48 hrs by SRB assay; assay type: functional; method in brief: as §1
MCF7 [1] = assay: Growth inhibition of human MCF7 cells after 48 hrs by SRB assay; assay type: functional; conditions: MCF7, 48 h; method in brief: as §1
PC-3 [2] = assay: Cytotoxicity against human PC3 cells after 48 hrs assessed as inhibition of cell growth at 10 uM after 48 hrs by SRB assay relative to control; assay type: functional; conditions: PC-3, 48 h, read-out: GI
Method in brief: (§2)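 SRB protein assay in DMEM with 10% FBS at 37 °C, 5% CO2, 100% relative humidity. Cells seeded in 96-well plates, incubated 24 h, then exposed to drug at 10 µM for 48 h and processed per standard protocol. Absorbance read at 560 nm; growth percentage calculated for test wells relative to control wells.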

HT-29 = assay: Growth inhibition of human HT-29 cells after 48 hrs by SRB assay; assay type: functional; method in brief: as §1
DU-145 = assay: Growth inhibition of human DU145 cells after 48 hrs by SRB assay; assay type: functional; conditions: DU-145, 48 h; method in brief: as §1
PC-3 [3] = assay: Growth inhibition of human PC3 cells after 48 hrs by SRB assay; assay type: functional; conditions: PC-3, 48 h; method in brief: as §1
TK-10 = assay: Growth inhibition of human TK10 cells after 48 hrs by SRB assay; assay type: functional; conditions: TK-10, 48 h
Method in brief: (§3)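 NCI 60-cell-line panel, five-dose testing after preliminary screen; sulforhodamine B protein assay in DMEM with 10% FBS, 37 °C, 5% CO2, 100% humidity. Cells seeded and incubated 24 h before compound addition, then exposed 48 h. Absorbance read at 560 nm; growth percentage relative to control wells; GI50 taken as concentration giving 50% growth inhibition.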

HOP-92 = assay: Growth inhibition of human HOP92 cells after 48 hrs by SRB assay; assay type: functional; conditions: HOP-92, 48 h; method in brief: as §1
SK-MEL-28 = assay: Growth inhibition of human SK-MEL-28 cells after 48 hrs by SRB assay; assay type: functional; method in brief: as §3
A549 [4] = assay: Growth inhibition of human A549 cells after 48 hrs by SRB assay; assay type: functional; conditions: A549, 48 h; method in brief: as §1
OVCAR-8 = assay: Growth inhibition of human OVCAR8 cells after 48 hrs by SRB assay; assay type: functional; conditions: OVCAR-8, 48 h; method in brief: as §1
SF-539 = assay: Growth inhibition of human SF539 cells after 48 hrs by SRB assay; assay type: functional; conditions: SF-539, 48 h; method in brief: as §3
SF-295 = assay: Growth inhibition of human SF295 cells after 48 hrs by SRB assay; assay type: functional; conditions: SF-295, 48 h; method in brief: as §3
786-0 = assay: Growth inhibition of human 786-0 cells after 48 hrs by SRB assay; assay type: functional; method in brief: as §1
U-251 = assay: Growth inhibition of human U251cells after 48 hrs by SRB assay; assay type: functional; conditions: U-251, 48 h; method in brief: as §3
K562 = assay: Growth inhibition of human K562 cells after 48 hrs by SRB assay; assay type: functional; conditions: K562, 48 h; method in brief: as §1
A549 [5] = assay: Cytotoxicity against human A549 cells assessed as inhibition of cell growth at 10 uM after 48 hrs by SRB assay relative to control; assay type: functional; conditions: for inhibition of growth at 10 µM: A549, 48 h, read-out: GI; method in brief: as §2
HCC 2998 = assay: Growth inhibition of human HCC2998 cells after 48 hrs by SRB assay; assay type: functional; method in brief: as §1
SK-OV-3 = assay: Growth inhibition of human SKOV3 cells after 48 hrs by SRB assay; assay type: functional; conditions: SK-OV-3, 48 h; method in brief: as §3
RPMI-8226 = assay: Growth inhibition of human RPMI8226 cells after 48 hrs by SRB assay; assay type: functional; conditions: RPMI-8226, 48 h; method in brief: as §1
HEp-2 = assay: Cytotoxicity against human Hep2 cells after 48 hrs assessed as inhibition of cell growth at 10 uM after 48 hrs by SRB assay relative to control; assay type: functional; conditions: for inhibition of growth at 10 µM: HEp-2, 48 h, read-out: GI; method in brief: as §2
SNB-19 = assay: Growth inhibition of human SNB19 cells after 48 hrs by SRB assay; assay type: functional; method in brief: as §3
A498 = assay: Growth inhibition of human A498 cells after 48 hrs by SRB assay; assay type: functional; conditions: A498, 48 h; method in brief: as §1
MCF7 [6] = assay: Cytotoxicity against human MCF7 cells at 4 uM after 24 hrs by MTT assay; assay type: functional, cell-based
Method in brief: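 MCF-7 cells grown in DMEM with 10% fetal calf serum, penicillin and streptomycin at 37 °C, 5% CO2. Seeded at 10,000 cells/well, incubated overnight, then treated 24 h at 4 µM. Medium replaced with fresh medium plus MTT dye, incubated 2 h at 37 °C. Absorbance read at 570 nm; O.D. taken as viability versus untreated control.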

[7] = Inhibition of tubulin polymerization after 30 mins to 1 hr by spectrophotometry
Method in brief: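 This was a kit-based tubulin polymerization assay. Kit tubulin in G-PEM buffer was incubated with compounds, and polymerization was followed as optical density at 340 nm for 30 min to 1 h. Inhibition was read as a decrease in OD. Nocodazole and paclitaxel were run as reference destabilizer and stabilizer.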

MCF7 [8] = assay: Inhibition of microtubule organization in human MCF7 cells at 4 uM after 24 hrs by immunofluorescence analysis; assay type: cell-based
Method in brief: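 MCF-7 cells were grown in DMEM with 10% fetal calf serum and penicillin/streptomycin at 37 °C and 5% CO2. Cells on cover slips were treated for 24 h, then fixed in 4% paraformaldehyde for 20 min. They were permeabilised with 0.2% Triton X-100, held in methanol at 4 °C overnight and blocked with 1% BSA. Staining used anti-α-tubulin (1:100, 2 h RT), FITC secondary and a DAPI/PI mount, with confocal imaging.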

[9] = target: Mitogen-activated protein kinase; ERK1/ERK2 (Homo sapiens) (UniProt P27361+P28482); assay: Inhibition of nuclear translocation of phosphorylated ERK1/2 in human MCF7 cells at 4 uM after 24 hrs by immunofluorescence assay; assay type: cell-based
Method in brief: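 MCF-7 cells (DMEM, 10% fetal calf serum, 37 °C, 5% CO2) were treated on cover slips for 24 h. They were fixed in 4% paraformaldehyde, permeabilised with 0.2% Triton X-100, held in methanol at 4 °C overnight and blocked with 1% BSA for 60 min. Anti-phospho-ERK antibody (1:100, 2 h RT) was followed by FITC anti-rabbit secondary for 1 h and a DAPI/PI mount. Subcellular pERK localisation was imaged by confocal microscopy.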

Sequence of Mitogen-activated protein kinase; ERK1/ERK2 (Homo sapiens) (P27361 whole entry, looked up): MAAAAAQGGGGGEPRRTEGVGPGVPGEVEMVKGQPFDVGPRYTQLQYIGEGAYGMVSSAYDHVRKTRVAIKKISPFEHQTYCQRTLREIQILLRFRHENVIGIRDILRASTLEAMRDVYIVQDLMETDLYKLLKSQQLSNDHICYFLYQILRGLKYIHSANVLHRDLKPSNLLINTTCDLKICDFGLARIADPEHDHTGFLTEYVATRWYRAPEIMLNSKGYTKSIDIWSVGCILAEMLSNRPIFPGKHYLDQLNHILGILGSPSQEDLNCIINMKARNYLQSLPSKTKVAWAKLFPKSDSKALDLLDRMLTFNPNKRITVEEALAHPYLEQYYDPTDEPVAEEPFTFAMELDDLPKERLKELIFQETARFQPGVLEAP
Sequence of Mitogen-activated protein kinase; ERK1/ERK2 (Homo sapiens) (P28482 whole entry, looked up): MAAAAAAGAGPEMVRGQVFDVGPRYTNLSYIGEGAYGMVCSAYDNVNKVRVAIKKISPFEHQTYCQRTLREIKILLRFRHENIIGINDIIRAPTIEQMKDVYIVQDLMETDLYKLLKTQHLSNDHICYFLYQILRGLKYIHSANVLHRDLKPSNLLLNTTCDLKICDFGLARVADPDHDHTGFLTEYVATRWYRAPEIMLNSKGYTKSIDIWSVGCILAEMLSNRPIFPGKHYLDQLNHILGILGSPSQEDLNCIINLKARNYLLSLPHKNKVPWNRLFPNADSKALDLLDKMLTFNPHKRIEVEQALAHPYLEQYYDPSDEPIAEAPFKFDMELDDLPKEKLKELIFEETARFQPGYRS

Structure (SMILES)	GI50 (LOX IMVI) [µM]	GI50 (SF-268) [µM]	GI50 (M14) [µM]	GI50 (MDA-MB-468; MDA-MB-468, 48 h) [µM]	GI50 (MCF7 [1]) [µM]	inhibition of growth at 10 µM (PC-3 [2]) [%]	GI50 (HT-29; HT-29, 48 h) [µM]	GI50 (DU-145) [µM]	GI50 (PC-3 [3]) [µM]	GI50 (TK-10) [µM]	GI50 (HOP-92) [µM]	GI50 (A549 [4]) [µM]	GI50 (OVCAR-8) [µM]	GI50 (SF-539) [µM]	GI50 (SF-295) [µM]	GI50 (U-251) [µM]	GI50 (K562) [µM]	GI50 (SK-OV-3) [µM]	GI50 (RPMI-8226) [µM]	GI50 (A498) [µM]	also measured
COc1ccc2nc(NC(=O)COc3cc(/C=C\c4cc(OC)c(OC)c(OC)c4)ccc3OC)sc2c1	4.17	4.31	4.33	2.29	2.88	33	3.34	2.04	4.45	7.54	6.28	5.19	5.28	2.84	1.84	4	3.6	4.69	5.43	3.5	GI50 (OVCAR-5; OVCAR-5, 48 h): 5.89 µM; GI50 (SK-MEL-28; SK-MEL-28, 48 h): 4.41 µM; GI50 (786-0; 786-0, 48 h): 7.52 µM; inhibition of growth at 10 µM (A549 [5]): 45%; GI50 (HCC 2998; HCC 2998, 48 h): 7.34 µM; inhibition of growth at 10 µM (HEp-2): 71%; GI50 (SNB-19; SNB-19, 48 h): 6.3 µM
COc1ccc(/C=C\c2cc(OC)c(OC)c(OC)c2)cc1OCC(=O)Nc1nc2ccc(OC(F)(F)F)cc2s1	4.77	6.01	4.36	2.3	2.89	34		4.11	5.12	18.6	2.74	6	5	2.28	3.7	3.37	3.43	8.42	5.83	3.61	GI50 (OVCAR-5; OVCAR-5, 48 h): 3.12 µM; GI50 (HT-29): inactive; GI50 (SK-MEL-28; SK-MEL-28, 48 h): 4.57 µM; GI50 (786-0): inactive; inhibition of growth at 10 µM (A549 [5]): 40%; GI50 (HCC 2998; HCC 2998, 48 h): 17.1 µM; inhibition of growth at 10 µM (HEp-2): 78%; GI50 (SNB-19; SNB-19, 48 h): 7.08 µM
COc1ccc(/C=C\c2cc(OC)c(OC)c(OC)c2)cc1OCC(=O)Nc1ccc2nc(C)sc2c1	2.64	3.61	3.38	2.39	0.74	61	3.31	3.81	2.8	4.21	2.38	2.1	2.12	2.56	2.45	3.59	2.19	5.27	1.98	4.18	GI50 (OVCAR-5; OVCAR-5, 48 h): 6.69 µM; GI50 (SK-MEL-28; SK-MEL-28, 48 h): 3.22 µM; GI50 (786-0; 786-0, 48 h): 7.55 µM; growth inhibition (GI) (A549 [5]): inactive; GI50 (HCC 2998; HCC 2998, 48 h): 6.9 µM; inhibition of growth at 10 µM (HEp-2): 40%; GI50 (SNB-19; SNB-19, 48 h): 3.89 µM
COc1ccc(/C=C\c2cc(OC)c(OC)c(OC)c2)cc1OCC(=O)Nc1nc2ccc(F)cc2s1	3.23	7.23	6.82	3.68	2.3	32	9.63	8.97	6.74	9.89	5.73	5.99	7.15	4.51	4.29	4.33	3.62	8	6.36	6.25	GI50 (OVCAR-5): inactive; GI50 (SK-MEL-28): inactive; Activity (MCF7 [6]): Active; GI50 (786-0; 786-0, 48 h): 7.12 µM; inhibition of growth at 10 µM (A549 [5]): 44%; GI50 (HCC 2998): inactive; inhibition of growth at 10 µM (HEp-2): 64%; GI50 (SNB-19): inactive
COc1ccc(/C=C\c2cc(OC)c(OC)c(OC)c2)cc1OCC(=O)Nc1nc2ccc(C(F)(F)F)cc2s1	4.01	3.85	3.58	2.16	3.16	42	14.9	2.51	4.32	7.03	2.88	4.46	3.86	2.66	3.36	3.67	3.3	3.29	5.48	2.81	GI50 (OVCAR-5; OVCAR-5, 48 h): 5.98 µM; GI50 (SK-MEL-28; SK-MEL-28, 48 h): 3 µM; GI50 (786-0; 786-0, 48 h): 6.96 µM; inhibition of growth at 10 µM (A549 [5]): 30%; GI50 (HCC 2998; HCC 2998, 48 h): 4.23 µM; inhibition of growth at 10 µM (HEp-2): 76%; GI50 (SNB-19; SNB-19, 48 h): 5.03 µM
COc1ccc(/C=C\c2cc(OC)c(OC)c(OC)c2)cc1OCC(=O)Nc1nc2ccccc2s1	0.067	0.18	0.072	0.1	0.051	44	3.16	0.1	0.18		0.039	0.34	0.25	0.045	0.22	0.048	0.042	0.34	0.15	0.36	IC50 [7]: 5 µM; inhibition (MCF7 [8]): Active; inhibition [9]: Active; Activity (MCF7 [6]): Active; GI50 (786-0; 786-0, 48 h): 0.1 µM; inhibition of growth at 10 µM (A549 [5]): 44%; GI50 (HCC 2998; HCC 2998, 48 h): 0.37 µM; growth inhibition (GI) (HEp-2): inactive
COc1ccc(/C=C\c2cc(OC)c(OC)c(OC)c2)cc1O [COMBRETASTATIN A4]	0.003	0.006	0.002		0.005	76	0.1	0.001	0.001	0.1	0.002	0.015	0.003	0.002	0.003	0.007	0.002	0.063	0.003	0.006	inhibition [7]: Active; GI50 (OVCAR-5; OVCAR-5, 48 h): 0.1 µM; GI50 (MDA-MB-468): inactive; GI50 (SK-MEL-28; SK-MEL-28, 48 h): 0.007 µM; GI50 (786-0; 786-0, 48 h): 0.1 µM; inhibition of growth at 10 µM (A549 [5]): 55%; GI50 (HCC 2998; HCC 2998, 48 h): 0.063 µM; inhibition of growth at 10 µM (HEp-2): 64%; GI50 (SNB-19; SNB-19, 48 h): 0.003 µM
